The source made the active and inactive calls. The calls are words filed in the database; no cut-off is given here.
Tests used:
CFPAC-1 = test: Antiproliferative activity against human CFPAC-1 cells assessed as reduction in cell viability incubated for 72 hrs by MTT assay; assay type: functional, cell-based; settings: Homo sapiens, CFPAC-1, 72 h; read-out: IC50
Summary of the method: (§1)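 Cells (ATCC) grown in DMEM with 10 FBS, penicillin/streptomycin, 2 mM glutamine, 37 °C, 5 CO2. 5000 cells/well seeded; after 24 h, freshly prepared dilutions at five concentrations (0.01–100 μM) added for 72 h. MTT read-out; absorbance converted to percentage growth by NIH formulas. Two experiments in quadruplicate; IC50 by linear regression.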

Human adenovirus 2 = test: Antiviral activity against Human adenovirus 2 infected in human HELF cells assessed as reduction in virus-induced cytopathogenicity incubated for 7 days by microscopic analysis; assay type: functional, organism-based
Human alphaherpesvirus 1 [1] = test: Antiviral activity against Herpes simplex virus 1 TK-KOS-ACV infected in human HELF cells assessed as reduction in virus-induced cytopathogenicity incubated for 7 days by microscopic analysis; assay type: functional, organism-based
[2] = Cytotoxicity against human HELF cells assessed as reduction in cell viability incubated for 3 days by coulter counter method; assay type: cell-based; settings: 72 h
Summary of the method: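 HEL cells seeded at 5 x 10^3/well and allowed to proliferate 24 h, then exposed to graded compound concentrations for 3 days at 37 °C. Cell number counted with a Coulter counter.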

Cytomegalovirus [3] = test: Antiviral activity against Cytomegalovirus Davis infected in human HELF cells assessed as reduction in virus-induced cytopathogenicity incubated for 7 days by Giemsa staining based microscopic analysis; assay type: functional, organism-based; settings: Human betaherpesvirus 5, Davis, 168 h
Summary of the method: (§2)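 Confluent HEL fibroblasts infected with CMV (Davis or AD-169) at 100 PFU/well for 2 h. Residual virus removed, then medium with graded compound concentrations added (duplicate). Incubated 7 days at 37 °C. Cytopathogenicity scored microscopically after ethanol fixation and Giemsa staining. EC50 read from plots of % cytopathogenicity versus concentration.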

Influenza A virus [4] = test: Antiviral activity against Influenza A virus (A/Ned/378/05(H1N1)) infected in dog MDCK cells assessed as reduction in virus-induced cytopathogenicity incubated for 7 days by MTS assay; assay type: functional, organism-based
Sindbis virus = test: Antiviral activity against Sindbis virus infected in vero cells assessed as reduction in virus-induced cytopathogenicity incubated for 7 days by microscopic analysis; assay type: functional, organism-based
[5] = Cytotoxicity against human HELF cells assessed as minimum cytotoxic concentration by observing alteration in cell morphology incubated for 3 days by microscopic analysis; assay type: cell-based; settings: for MCC at 72 h: HELF cells
Summary of the method: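 Read-out is the minimum cytotoxic concentration (MCC): the lowest compound concentration giving a microscopically detectable change in cell morphology. Measured on confluent human embryonic lung (HEL) fibroblast cultures exposed to a range of compound concentrations.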

Human alphaherpesvirus 2 = test: Antiviral activity against Herpes simplex virus 2 G infected in human HELF cells assessed as reduction in virus-induced cytopathogenicity incubated for 7 days by microscopic analysis; assay type: functional, organism-based
MCF7 = test: Antiproliferative activity against human MCF7 cells assessed as reduction in cell viability incubated for 72 hrs by MTT assay; assay type: functional, cell-based; settings: MCF7, 72 h; summary of the method: as §1
Influenza A virus [6] = test: Antiviral activity against Influenza A virus (A/Ned/378/05(H1N1)) infected in dog MDCK cells assessed as reduction in virus-induced cytopathogenicity incubated for 7 days by microscopic analysis; assay type: functional, organism-based
Influenza A virus H3N2 [7] = test: Antiviral activity against Influenza A virus (A/HK/7/87(H3N2)) infected in dog MDCK cells assessed as reduction in virus-induced cytopathogenicity incubated for 7 days by microscopic analysis; assay type: functional, organism-based; settings: A/Hong Kong/7/1987(H3N2)
Influenza B virus [8] = test: Antiviral activity against Influenza B virus (B/Ned/537/05) infected in dog MDCK cells assessed as reduction in virus-induced cytopathogenicity incubated for 7 days by microscopic analysis; assay type: functional, organism-based
Human alphaherpesvirus 3 [9] = test: Antiviral activity against thymidine kinase positive Varicella zoster virus infected in human HELF cells assessed as reduction in virus-induced cytopathogenicity incubated for 7 days by Giemsa staining based microscopic analysis; assay type: functional, organism-based; settings: Human alphaherpesvirus 3, HELF, 168 h
Cytomegalovirus [10] = test: Antiviral activity against Cytomegalovirus AD169 infected in human HELF cells assessed as reduction in virus-induced cytopathogenicity incubated for 7 days by Giemsa staining based microscopic analysis; assay type: functional, organism-based; settings: Human betaherpesvirus 5, AD169, HELF, 168 h; summary of the method: as §2
Influenza A virus H3N2 [11] = test: Antiviral activity against Influenza A virus (A/HK/7/87(H3N2)) infected in dog MDCK cells assessed as reduction in virus-induced cytopathogenicity incubated for 7 days by MTS assay; assay type: functional, organism-based; settings: A/Hong Kong/7/1987(H3N2)
SW-620 = test: Antiproliferative activity against human SW620 cells assessed as reduction in cell viability incubated for 72 hrs by MTT assay; assay type: functional, cell-based; settings: SW-620, 72 h; summary of the method: as §1
HepG2 = test: Antiproliferative activity against human HepG2 cells assessed as reduction in cell viability incubated for 72 hrs by MTT assay; assay type: functional, cell-based; settings: HepG2, 72 h; summary of the method: as §1
HCT-116 = test: Antiproliferative activity against human HCT116cells assessed as reduction in cell viability incubated for 72 hrs by MTT assay; assay type: functional, cell-based; settings: HCT-116, 72 h; summary of the method: as §1
Human coronavirus 229E = test: Antiviral activity against Human coronavirus 229E infected in human HELF cells assessed as reduction in virus-induced cytopathogenicity incubated for 7 days by microscopic analysis; assay type: functional, organism-based
Influenza B virus [12] = test: Antiviral activity against Influenza B virus (B/Ned/537/05) infected in dog MDCK cells assessed as reduction in virus-induced cytopathogenicity incubated for 7 days by MTS assay; assay type: functional, organism-based
A549 = test: Antiproliferative activity against human A549 cells assessed as reduction in cell viability incubated for 72 hrs by MTT assay; assay type: functional, cell-based; settings: A549, 72 h; summary of the method: as §1
Coxsackievirus B4 = test: Antiviral activity against Human coxsackievirus B4 infected in vero cells assessed as reduction in virus-induced cytopathogenicity incubated for 7 days by microscopic analysis; assay type: functional, organism-based
Reovirus sp. = test: Antiviral activity against Reovirus infected in vero cells assessed as reduction in virus-induced cytopathogenicity incubated for 7 days by microscopic analysis; assay type: functional, organism-based
Human alphaherpesvirus 3 [13] = test: Antiviral activity against thymidine kinase deficient Varicella zoster virus infected in human HELF cells assessed as reduction in virus-induced cytopathogenicity incubated for 7 days by Giemsa staining based microscopic analysis; assay type: functional, organism-based; settings: Human alphaherpesvirus 3, HELF, 168 h
HeLa = test: Antiproliferative activity against human HeLa cells assessed as reduction in cell viability incubated for 72 hrs by MTT assay; assay type: functional, cell-based; summary of the method: as §1
Human alphaherpesvirus 1 [14] = test: Antiviral activity against Herpes simplex virus 1 KOS infected in human HELF cells assessed as reduction in virus-induced cytopathogenicity incubated for 7 days by microscopic analysis; assay type: functional, organism-based; settings: strain KOS
HFF = test: Cytotoxicity against human HFF cells assessed as reduction in cell viability incubated for 72 hrs by MTT assay; assay type: cell-based; summary of the method: as §1

Row | Compound | IC50 (CFPAC-1) [µM] | Activity (Human adenovirus 2) | Activity (Human alphaherpesvirus 1 [1]) | CC50 [2] [µM] | EC50 (Cytomegalovirus [3]) [µM] | Activity (Influenza A virus [4]) | Activity (Sindbis virus) | MCC at 72 h [5] [µM] | Activity (Human alphaherpesvirus 2) | IC50 (MCF7) [µM] | Activity (Influenza A virus [6]) | Activity (Influenza A virus H3N2 [7]) | Activity (Influenza B virus [8]) | EC50 (Human alphaherpesvirus 3 [9]) [µM] | EC50 (Cytomegalovirus [10]) [µM] | Activity (Influenza A virus H3N2 [11]) | IC50 (SW-620) [µM] | IC50 (HepG2) [µM] | IC50 (HCT-116) [µM] | EC50 (Human alphaherpesvirus 3 [13]) [µM] | also measured
1 | O=C1O/C(=C\Cn2cc(-c3ccc(Br)cc3)nn2)C(OCc2ccccc2)=C1OCc1ccccc1 | > 100 | inactive | inactive | > 100 | 8.94 | inactive | inactive | > 100 | inactive | > 100 | inactive | inactive | inactive | 44.7 | > 100 | inactive | > 100 | > 100 | > 100 | > 100 | Activity (Human coronavirus 229E): inactive; Activity (Influenza B virus [12]): inactive; IC50 (A549): > 100 µM; Activity (Coxsackievirus B4): inactive; Activity (Reovirus sp.): inactive; IC50 (HeLa): 24.3 µM; Activity (Human alphaherpesvirus 1 [14]): inactive; IC50 (HFF): > 100 µM
2 | CC(C)(C)c1cn(C/C=C2\OC(=O)C(OCc3ccccc3)=C2OCc2ccccc2)nn1 | > 100 | inactive | inactive | 55.5 | 5.2 | inactive | inactive | 100 | inactive | 4.93 | inactive | inactive | inactive | 11.7 | 8.94 | inactive | 20.7 | 62.2 | 47.3 | 10 | Activity (Human coronavirus 229E): inactive; Activity (Influenza B virus [12]): inactive; IC50 (A549): 5.25 µM; Activity (Coxsackievirus B4): inactive; Activity (Reovirus sp.): inactive; IC50 (HeLa): > 100 µM; Activity (Human alphaherpesvirus 1 [14]): inactive; IC50 (HFF): 49.9 µM
3 | COc1ccc(-c2cn(C/C=C3\OC(=O)C(OCc4ccccc4)=C3OCc3ccccc3)nn2)cc1 | > 100 | inactive | inactive | > 100 | 5.74 | inactive | inactive | > 100 | inactive | 39.1 | inactive | inactive | inactive | > 100 | 20 | inactive | > 100 | > 100 | > 100 | > 100 | Activity (Human coronavirus 229E): inactive; Activity (Influenza B virus [12]): inactive; IC50 (A549): > 100 µM; Activity (Coxsackievirus B4): inactive; Activity (Reovirus sp.): inactive; IC50 (HeLa): > 100 µM; Activity (Human alphaherpesvirus 1 [14]): inactive; IC50 (HFF): > 100 µM
4 | COc1ccccc1-c1cn(C/C=C2\OC(=O)C(OCc3ccccc3)=C2OCc2ccccc2)nn1 | > 100 | inactive | inactive | 4.29 | 10.8 | inactive | inactive | 100 | inactive | > 100 | inactive | inactive | inactive | > 100 | > 100 | inactive | > 100 | > 100 | > 100 | > 20 | Activity (Human coronavirus 229E): inactive; Activity (Influenza B virus [12]): inactive; IC50 (A549): > 100 µM; Activity (Coxsackievirus B4): inactive; Activity (Reovirus sp.): inactive; IC50 (HeLa): > 100 µM; Activity (Human alphaherpesvirus 1 [14]): inactive; IC50 (HFF): > 100 µM
5 | O=c1[nH]c(=O)n([C@H]2C[C@H](O)[C@@H](CO)O2)cc1/C=C/Br [BRIVUDINE] | – | – | – | 179 | – | – | – | – | – | – | – | – | – | 18.4 | – | – | – | – | – | 0.0066 | MCC ([5]; 72 h): 250 to 300 µM; EC50 (Human alphaherpesvirus 2; Human alphaherpesvirus 2, G, 168 h): > 250 µM
6 | C[Si](C)(C)c1cn(C[C@H](O)[C@H]2OC(=O)C(OCc3ccccc3)=C2OCc2ccccc2)nn1 | 52.6 | inactive | inactive | 22.3 | 12.1 | inactive | inactive | 100 | inactive | 12.1 | inactive | inactive | inactive | > 20 | > 100 | inactive | 56 | 24.1 | 31.8 | > 20 | Activity (Human coronavirus 229E): inactive; Activity (Influenza B virus [12]): inactive; Activity (Coxsackievirus B4): inactive; Activity (Reovirus sp.): inactive; IC50 (HeLa): 22.3 µM; Activity (Human alphaherpesvirus 1 [14]): inactive; IC50 (HFF): 20 µM
